Test results reported in PMC11923060 (Scientific Reports, 2025).

Experiments:
[1] = tested on: testes; assay: Western blot of junction proteins in testicular tissue; format: in vivo, Kunming mice; conditions: Days 20 and 40, + LPS, vs LPS group, n = 10 mice/group
In short: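 Male Kunming mice (8–10 wk), n = 10/group, gavaged with test peptide 0.5 mg/kg or antibiotic control 25 mg/kg in 200 µL saline for 20 d (10 doses) or 40 d (20 doses), then one i.p. LPS 5 mg/kg; killed 24 h later. ~100 mg testis homogenized in RIPA/protease inhibitors; PVDF blocked in skim milk 2 h, primary antibody overnight 4 °C, secondary 2 h, ECL.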

[2] = tested on: testes; assay: Immunofluorescence of tight junction proteins in testicular tissue; format: in vivo, Kunming mice; conditions: Days 20 and 40, + LPS, compared to the LPS group, n = 10 mice/group

polymyxin B
protein expression of TWIST1 (Western blot) [1]: significantly inhibited | expression of Claudin-1 (immunofluorescence) [2]: significant increases | expression of N-cadherin (immunofluorescence) [2]: significant increases
